# Experimental data from publication PMC12750163 (Acta Pharmaceutica Sinica. B, 2025).
# How the values were obtained:
# A549 cells = experiment: PD-L1 and EVs in A549 cells treated with GW4869; type: cell-based, human; settings: 10 μmol/L
# In short: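 A549 or LSD1-knockout A549 cells (lentiviral editing, antibiotic selection, PCR/sequencing check, single-cell cloning) are treated ± 10 μmol/L GW4869. Conditioned medium is spun 3000 × g, 10 min, 4 °C. EVs are precipitated with an equal volume of isolation reagent at 4 °C, pelleted 10,000 × g, 60 min, 4 °C, and PBS-washed. Characterisation by TEM/NTA. PD-L1, ALIX, TSG101 and CD9 are detected by western blot from equal cell numbers.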
# LLC tumor-bearing mice = experiment: In vivo biodistribution; parameters: species or system mouse; settings: i.v., over time
# In short: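 Cy5.5-loaded liposomes stand in for drug and anti-PD1. Free Cy5.5 or Cy5.5-nanoparticles (3 mg/kg Cy5.5 equivalent) are injected via the tail vein into LLC tumour-bearing nude mice. Mice are imaged under anaesthesia at 2, 4, 6, 8, 12 and 24 h (λex/λem 680/704 nm). Mean tumour ROI fluorescence is quantified. Organs and tumours are imaged ex vivo at 24 h.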
accumulation at the tumor site compared with Cy5.5-FPNs (LLC tumor-bearing mice),Compound,levels of EVs and EVs-PD-L1 (A549 cells; A549 cells),membrane PD-L1 and total PD-L1 (A549 cells; A549 cells),membrane PD-L1 (A549 cells; LSD1-knockout A549 cells)
,O=C(/C=C/c1ccc(/C=C/C(=O)Nc2ccc(C3=NCCN3)cc2)cc1)Nc1ccc(C2=NCCN2)cc1 [GW4869],reduced,significant accumulation,induced the accumulation
much lower,Cy5.5,,,
